# Source: ChEMBL document CHEMBL1124793, “Comparative reactivity of 1-carba-1-dethiacephalosporins with cephalosporins” (J Med Chem, 1990)
# Tested on: Providencia rettgeri
# Assay: In vitro inhibitory activity against Proteus rettgeri C24
# Type: functional
# Summary of the method: (§1)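 Agar dilution: compounds were diluted in 0.1 M phosphate buffer, pH 7.0, and mixed at 50 °C into Mueller–Hinton agar with 1% Bacto-Supplement C. Fresh overnight cultures were diluted to about 1 × 10^4 cells/μL and spotted at 1 μL. Plates were incubated overnight at 35 °C in ambient air. MIC (μg/mL) was the lowest concentration preventing visible growth.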
row,Compound,MIC [µg/mL]
1,N[C@@H](C(=O)N[C@@H]1C(=O)N2C(C(=O)O)=C(Cl)CS[C@H]12)c1ccccc1 [CEFACLOR ANHYDROUS],128
2,CC1=C(C(=O)O)N2C(=O)[C@@H](NC(=O)COc3ccccc3)[C@H]2CC1,128
3,CO/N=C(\C(=O)N[C@@H]1C(=O)N2C(C(=O)[O-])=C(C[n+]3ccccc3)CC[C@H]12)c1csc(N)n1,0.06
4,O=C(COc1ccccc1)N[C@@H]1C(=O)N2C(C(=O)O)=C(Cl)CC[C@H]12,128
5,CC1=C(C(=O)O)N2C(=O)[C@@H](NC(=O)COc3ccccc3)[C@H]2SC1,128
6,COC(=O)C1=C(C(=O)O)N2C(=O)[C@@H](NC(=O)Cc3cccs3)[C@H]2CC1,8
7,N[C@@H](C(=O)N[C@@H]1C(=O)N2C(C(=O)O)=C(Cl)CC[C@H]12)c1ccccc1 [LORACARBEF ANHYDROUS],128

# Tested on: not listed separately
# Assay: Half-life is evaluated
# Type: ADME
# Summary of the method: (§2)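 Parent β-lactam loss followed by HPLC, starting at 3.9 × 10^-4–1 × 10^-3 M, at 35 °C and μ = 0.5. pH was held at 10 by a pH-stat adding NaOH. Pseudo-first-order rate constants were derived, with half-lives from these rates. Some runs were done at pH 11, and the constant was taken as 1/10 of the observed value, assuming proportionality to [OH].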
row,Compound,half-life [h]
1,O=C(Cc1cccs1)N[C@@H]1C(=O)N2C(C(=O)O)=C(C(=O)O)CS[C@H]12,2.04
2,N[C@@H](C(=O)N[C@@H]1C(=O)N2C(C(=O)O)=C(Cl)CS[C@H]12)c1ccccc1 [CEFACLOR ANHYDROUS],0.734
3,O=C(Cc1cccs1)N[C@@H]1C(=O)N2C(C(=O)O)=C(C(=O)O)CC[C@H]12,66
4,CC1=C(C(=O)O)N2C(=O)[C@@H](NC(=O)COc3ccccc3)[C@H]2CC1,433
5,CO/N=C(\C(=O)N[C@@H]1C(=O)N2C(C(=O)[O-])=C(C[n+]3ccccc3)CC[C@H]12)c1csc(N)n1,11
6,O=C(COc1ccccc1)N[C@@H]1C(=O)N2C(C(=O)O)=C(Cl)CC[C@H]12,15.8
7,CC1=C(C(=O)O)N2C(=O)[C@@H](NC(=O)COc3ccccc3)[C@H]2SC1,8.74
8,COC(=O)C1=C(C(=O)O)N2C(=O)[C@@H](NC(=O)Cc3cccs3)[C@H]2CC1,0.867
9,N[C@@H](C(=O)N[C@@H]1C(=O)N2C(C(=O)O)=C(Cl)CC[C@H]12)c1ccccc1 [LORACARBEF ANHYDROUS],21.4

# Tested on: Streptococcus pyogenes
# Assay: In vitro inhibitory activity against Streptococcus pyogenes Park
# Type: functional
# Summary of the method: as §1
row,Compound,MIC [µg/mL]
1,N[C@@H](C(=O)N[C@@H]1C(=O)N2C(C(=O)O)=C(Cl)CS[C@H]12)c1ccccc1 [CEFACLOR ANHYDROUS],0.5
2,CC1=C(C(=O)O)N2C(=O)[C@@H](NC(=O)COc3ccccc3)[C@H]2CC1,1
3,CO/N=C(\C(=O)N[C@@H]1C(=O)N2C(C(=O)[O-])=C(C[n+]3ccccc3)CC[C@H]12)c1csc(N)n1,0.015
4,O=C(COc1ccccc1)N[C@@H]1C(=O)N2C(C(=O)O)=C(Cl)CC[C@H]12,0.25
5,CC1=C(C(=O)O)N2C(=O)[C@@H](NC(=O)COc3ccccc3)[C@H]2SC1,1
6,N[C@@H](C(=O)N[C@@H]1C(=O)N2C(C(=O)O)=C(Cl)CC[C@H]12)c1ccccc1 [LORACARBEF ANHYDROUS],1

# Tested on: Pseudomonas aeruginosa
# Assay: In vitro inhibitory activity against Pseudomonas aeruginosa X258
# Type: functional
# Summary of the method: as §1
row,Compound,MIC [µg/mL]
1,N[C@@H](C(=O)N[C@@H]1C(=O)N2C(C(=O)O)=C(Cl)CS[C@H]12)c1ccccc1 [CEFACLOR ANHYDROUS],128
2,CC1=C(C(=O)O)N2C(=O)[C@@H](NC(=O)COc3ccccc3)[C@H]2CC1,128
3,CO/N=C(\C(=O)N[C@@H]1C(=O)N2C(C(=O)[O-])=C(C[n+]3ccccc3)CC[C@H]12)c1csc(N)n1,2
4,O=C(COc1ccccc1)N[C@@H]1C(=O)N2C(C(=O)O)=C(Cl)CC[C@H]12,128
5,CC1=C(C(=O)O)N2C(=O)[C@@H](NC(=O)COc3ccccc3)[C@H]2SC1,128
6,COC(=O)C1=C(C(=O)O)N2C(=O)[C@@H](NC(=O)Cc3cccs3)[C@H]2CC1,128
7,N[C@@H](C(=O)N[C@@H]1C(=O)N2C(C(=O)O)=C(Cl)CC[C@H]12)c1ccccc1 [LORACARBEF ANHYDROUS],128

# Tested on: Staphylococcus aureus
# Assay: In vitro inhibitory activity against Staphylococcus aureus X1.1
# Type: functional
# Summary of the method: as §1
row,Compound,MIC [µg/mL]
1,N[C@@H](C(=O)N[C@@H]1C(=O)N2C(C(=O)O)=C(Cl)CS[C@H]12)c1ccccc1 [CEFACLOR ANHYDROUS],1
2,CC1=C(C(=O)O)N2C(=O)[C@@H](NC(=O)COc3ccccc3)[C@H]2CC1,4
3,CO/N=C(\C(=O)N[C@@H]1C(=O)N2C(C(=O)[O-])=C(C[n+]3ccccc3)CC[C@H]12)c1csc(N)n1,4
4,O=C(COc1ccccc1)N[C@@H]1C(=O)N2C(C(=O)O)=C(Cl)CC[C@H]12,1
5,CC1=C(C(=O)O)N2C(=O)[C@@H](NC(=O)COc3ccccc3)[C@H]2SC1,4
6,COC(=O)C1=C(C(=O)O)N2C(=O)[C@@H](NC(=O)Cc3cccs3)[C@H]2CC1,0.25
7,N[C@@H](C(=O)N[C@@H]1C(=O)N2C(C(=O)O)=C(Cl)CC[C@H]12)c1ccccc1 [LORACARBEF ANHYDROUS],2

# Tested on: Escherichia coli
# Assay: In vitro inhibitory activity against Escherichia coli EC14
# Type: functional
# Summary of the method: as §1
row,Compound,MIC [µg/mL]
1,N[C@@H](C(=O)N[C@@H]1C(=O)N2C(C(=O)O)=C(Cl)CS[C@H]12)c1ccccc1 [CEFACLOR ANHYDROUS],0.25
2,CC1=C(C(=O)O)N2C(=O)[C@@H](NC(=O)COc3ccccc3)[C@H]2CC1,128
3,CO/N=C(\C(=O)N[C@@H]1C(=O)N2C(C(=O)[O-])=C(C[n+]3ccccc3)CC[C@H]12)c1csc(N)n1,0.03
4,O=C(COc1ccccc1)N[C@@H]1C(=O)N2C(C(=O)O)=C(Cl)CC[C@H]12,8
5,CC1=C(C(=O)O)N2C(=O)[C@@H](NC(=O)COc3ccccc3)[C@H]2SC1,128
6,COC(=O)C1=C(C(=O)O)N2C(=O)[C@@H](NC(=O)Cc3cccs3)[C@H]2CC1,1
7,N[C@@H](C(=O)N[C@@H]1C(=O)N2C(C(=O)O)=C(Cl)CC[C@H]12)c1ccccc1 [LORACARBEF ANHYDROUS],0.25

# Tested on: not listed separately
# Assay: Pseudo-first-order rate constant at pH 10, micro=0.5, 35 degrees Centigrade
# Type: ADME
# Summary of the method: as §2
row,Compound,K [h⁻¹]
1,CC1=C(C(=O)O)N2C(=O)[C@@H](NC(=O)COc3ccccc3)[C@H]2CC1,0.0016
2,O=C(COc1ccccc1)N[C@@H]1C(=O)N2C(C(=O)O)=C(Cl)CC[C@H]12,0.0438
3,COC(=O)C1=C(C(=O)O)N2C(=O)[C@@H](NC(=O)Cc3cccs3)[C@H]2CC1,0.799

# Tested on: not listed separately
# Assay: Pseudo-first-order rate constant at pH 10 and 35 degrees Centigrade
# Type: ADME
# Summary of the method: as §2
row,Compound,K [h⁻¹]
1,O=C(Cc1cccs1)N[C@@H]1C(=O)N2C(C(=O)O)=C(C(=O)O)CS[C@H]12,0.34
2,N[C@@H](C(=O)N[C@@H]1C(=O)N2C(C(=O)O)=C(Cl)CS[C@H]12)c1ccccc1 [CEFACLOR ANHYDROUS],0.944
3,O=C(Cc1cccs1)N[C@@H]1C(=O)N2C(C(=O)O)=C(C(=O)O)CC[C@H]12,0.0105
4,CO/N=C(\C(=O)N[C@@H]1C(=O)N2C(C(=O)[O-])=C(C[n+]3ccccc3)CC[C@H]12)c1csc(N)n1,0.0628
5,CC1=C(C(=O)O)N2C(=O)[C@@H](NC(=O)COc3ccccc3)[C@H]2SC1,0.0793
6,N[C@@H](C(=O)N[C@@H]1C(=O)N2C(C(=O)O)=C(Cl)CC[C@H]12)c1ccccc1 [LORACARBEF ANHYDROUS],0.0324

# Tested on: Haemophilus influenzae
# Assay: In vitro inhibitory activity against Haemophilus influenza C.L
# Type: functional
# Summary of the method: as §1
row,Compound,MIC [µg/mL]
1,N[C@@H](C(=O)N[C@@H]1C(=O)N2C(C(=O)O)=C(Cl)CS[C@H]12)c1ccccc1 [CEFACLOR ANHYDROUS],1
2,CC1=C(C(=O)O)N2C(=O)[C@@H](NC(=O)COc3ccccc3)[C@H]2CC1,32
3,CO/N=C(\C(=O)N[C@@H]1C(=O)N2C(C(=O)[O-])=C(C[n+]3ccccc3)CC[C@H]12)c1csc(N)n1,0.5
4,O=C(COc1ccccc1)N[C@@H]1C(=O)N2C(C(=O)O)=C(Cl)CC[C@H]12,4
5,CC1=C(C(=O)O)N2C(=O)[C@@H](NC(=O)COc3ccccc3)[C@H]2SC1,16
6,COC(=O)C1=C(C(=O)O)N2C(=O)[C@@H](NC(=O)Cc3cccs3)[C@H]2CC1,1
7,N[C@@H](C(=O)N[C@@H]1C(=O)N2C(C(=O)O)=C(Cl)CC[C@H]12)c1ccccc1 [LORACARBEF ANHYDROUS],0.5

# Tested on: Enterobacter cloacae
# Assay: In vitro inhibitory activity against Enterobacter cloacae EB5
# Type: functional
# Summary of the method: as §1
row,Compound,MIC [µg/mL]
1,N[C@@H](C(=O)N[C@@H]1C(=O)N2C(C(=O)O)=C(Cl)CS[C@H]12)c1ccccc1 [CEFACLOR ANHYDROUS],32
2,CC1=C(C(=O)O)N2C(=O)[C@@H](NC(=O)COc3ccccc3)[C@H]2CC1,128
3,CO/N=C(\C(=O)N[C@@H]1C(=O)N2C(C(=O)[O-])=C(C[n+]3ccccc3)CC[C@H]12)c1csc(N)n1,0.06
4,O=C(COc1ccccc1)N[C@@H]1C(=O)N2C(C(=O)O)=C(Cl)CC[C@H]12,128
5,CC1=C(C(=O)O)N2C(=O)[C@@H](NC(=O)COc3ccccc3)[C@H]2SC1,128
6,COC(=O)C1=C(C(=O)O)N2C(=O)[C@@H](NC(=O)Cc3cccs3)[C@H]2CC1,128
7,N[C@@H](C(=O)N[C@@H]1C(=O)N2C(C(=O)O)=C(Cl)CC[C@H]12)c1ccccc1 [LORACARBEF ANHYDROUS],4

# Tested on: Klebsiella pneumoniae
# Assay: In vitro inhibitory activity against Klebsiella X26
# Type: functional
# Summary of the method: as §1
row,Compound,MIC [µg/mL]
1,N[C@@H](C(=O)N[C@@H]1C(=O)N2C(C(=O)O)=C(Cl)CS[C@H]12)c1ccccc1 [CEFACLOR ANHYDROUS],0.25
2,CC1=C(C(=O)O)N2C(=O)[C@@H](NC(=O)COc3ccccc3)[C@H]2CC1,32
3,CO/N=C(\C(=O)N[C@@H]1C(=O)N2C(C(=O)[O-])=C(C[n+]3ccccc3)CC[C@H]12)c1csc(N)n1,0.03
4,O=C(COc1ccccc1)N[C@@H]1C(=O)N2C(C(=O)O)=C(Cl)CC[C@H]12,8
5,CC1=C(C(=O)O)N2C(=O)[C@@H](NC(=O)COc3ccccc3)[C@H]2SC1,64
6,COC(=O)C1=C(C(=O)O)N2C(=O)[C@@H](NC(=O)Cc3cccs3)[C@H]2CC1,0.25
7,N[C@@H](C(=O)N[C@@H]1C(=O)N2C(C(=O)O)=C(Cl)CC[C@H]12)c1ccccc1 [LORACARBEF ANHYDROUS],0.25
